Measured values taken from ChEMBL document CHEMBL2375227, “Novel small molecules as apoptosis inducers: synthesis, preliminary structure-activity relationships, and in vitro biological evaluation” (Bioorg Med Chem Lett, 2013).

Assays:
[1] = Antiproliferative activity against human H460 cells after 48 hrs by MTT assay; format: functional, cell-based; conditions: NCI-H460, 48 h
Outline: (§1)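 Cells seeded at 3 × 10^3/well and grown 24 h, then exposed to compounds for 48 h. MTT (5 mg/ml stock) added for 2 h at 37 °C, supernatant removed, formazan dissolved in DMSO 15-20 min. Absorbance read at 570 nm. IC50 per cell line, mean of three determinations.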

[2] = system: HeLa; assay: Antiproliferative activity against human HeLa cells after 48 hrs by MTT assay; format: functional, cell-based; outline: as §1
[3] = Antiproliferative activity against human A875 cells after 48 hrs by MTT assay; format: functional, cell-based; conditions: A875, 48 h; outline: as §1
[4] = system: SMMC-7721; assay: Antiproliferative activity against human SMMC7721 cells after 48 hrs by MTT assay; format: functional, cell-based; conditions: SMMC-7721, 48 h; outline: as §1
[5] = system: HT-29; assay: Antiproliferative activity against human HT-29 cells after 48 hrs by MTT assay; format: functional, cell-based; conditions: HT-29, 48 h; outline: as §1
[6] = system: HCT-116; assay: Antiproliferative activity against human HCT116 cells after 48 hrs by MTT assay; format: functional, cell-based; conditions: HCT-116, 48 h; outline: as §1
[7] = system: BXPC-3; assay: Antiproliferative activity against human BxPC3 cells after 48 hrs by MTT assay; format: functional, cell-based; conditions: BXPC-3, 48 h; outline: as §1
[8] = system: HepG2; assay: Antiproliferative activity against human HepG2 cells after 48 hrs by MTT assay; format: functional, cell-based; conditions: HepG2, 48 h; outline: as §1
[9] = system: A549; assay: Antiproliferative activity against human A549 cells after 48 hrs by MTT assay; format: functional, cell-based; conditions: A549, 48 h; outline: as §1
[10] = system: Bel-7402; assay: Antiproliferative activity against human Bel7402 cells after 48 hrs by MTT assay; format: functional, cell-based; conditions: Bel-7402, 48 h; outline: as §1
[11] = Cell cycle arrest in human A875 cells assessed as accumulation at G0/G1 phase at 0.38 uM after 48 hrs by propidium iodide staining-based flow cytometric analysis (reference value: 78.18%); format: functional
[12] = Induction of apoptosis in human A875 cells at 0.38 uM after 24 hrs by propidium iodide staining-based flow cytometric analysis (reference value: 1.14%); format: functional
[13] = Induction of apoptosis in human A875 cells at 0.75 uM after 24 hrs by propidium iodide staining-based flow cytometric analysis (reference value: 1.14%); format: functional
[14] = Induction of apoptosis in human A875 cells at 0.38 uM after 48 hrs by propidium iodide staining-based flow cytometric analysis (reference value: 1.56%); format: functional
[15] = Cell cycle arrest in human A875 cells assessed as accumulation at G2/M phase at 0.75 uM after 48 hrs by propidium iodide staining-based flow cytometric analysis (reference value: 10.36%); format: functional
[16] = Induction of apoptosis in human A875 cells at 1.5 uM after 48 hrs by propidium iodide staining-based flow cytometric analysis (reference value: 1.56%); format: functional
[17] = Induction of apoptosis in human A875 cells at 0.75 uM after 48 hrs by propidium iodide staining-based flow cytometric analysis (reference value: 1.56%); format: functional
[18] = system: A875; assay: Induction of apoptosis in human A875 cells after 48 hrs by propidium iodide staining-based flow cytometric analysis; format: functional, cell-based
[19] = Cell cycle arrest in human A875 cells assessed as accumulation at G2/M phase at 1.5 uM after 48 hrs by propidium iodide staining-based flow cytometric analysis (reference value: 10.36%); format: functional
[20] = system: A875; assay: Induction of apoptosis in human A875 cells assessed as appearance of condensed nuclei after 36 hrs by Hoechst 33342 staining-based fluorescence microscopic analysis; format: functional, cell-based
Outline: (§2)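 A875 cells (1 × 10^5/well) cultured 24 h, then treated for 36 h at 0.38, 0.75 or 1.5 µM. After PBS rinse and fixation in 75% ethanol, morphology checked by inverted bright-field microscope. Nuclei then stained with Hoechst 33342 (2 µg/mL in PBS) and examined by fluorescence microscopy for condensed, fragmented nuclei.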

[21] = system: A875; assay: Induction of apoptosis in human A875 cells assessed as cell shrinkage and rounding up after 36 hrs by Hoechst 33342 staining-based fluorescence microscopic analysis; format: functional; outline: as §2
[22] = Cell cycle arrest in human A875 cells assessed as accumulation at S phase at 1.5 uM after 48 hrs by propidium iodide staining-based flow cytometric analysis (reference value: 11.46%); format: functional
[23] = Cell cycle arrest in human A875 cells assessed as accumulation at S phase at 0.75 uM after 48 hrs by propidium iodide staining-based flow cytometric analysis (reference value: 11.46%); format: functional
[24] = Cell cycle arrest in human A875 cells assessed as accumulation at S phase at 0.38 uM after 48 hrs by propidium iodide staining-based flow cytometric analysis (reference value: 11.46%); format: functional
[25] = Cell cycle arrest in human A875 cells assessed as accumulation at G2/M phase at 0.38 uM after 48 hrs by propidium iodide staining-based flow cytometric analysis (reference value: 10.36%); format: functional
[26] = Cell cycle arrest in human A875 cells assessed as accumulation at G0/G1 phase at 1.5 uM after 48 hrs by propidium iodide staining-based flow cytometric analysis (reference value: 78.18%); format: functional
[27] = Induction of apoptosis in human A875 cells at 1.5 uM after 24 hrs by propidium iodide staining-based flow cytometric analysis (reference value: 1.14%); format: functional
[28] = Cell cycle arrest in human A875 cells assessed as accumulation at G0/G1 phase at 0.75 uM after 48 hrs by propidium iodide staining-based flow cytometric analysis (reference value: 78.18%); format: functional

O=C(CSc1ccc(NC(=O)CCCl)cc1)NCc1ccc(Cl)cc1
IC50 [1]: 60.8 µM | IC50 [2]: > 80 µM | IC50 [3]: 31.4 µM

O=C(CSc1nnc(NC(=O)C(Cl)Cl)s1)Nc1ccc(Br)cn1
IC50 [1]: 5.3 µM | IC50 [2]: 15.2 µM | IC50 [3]: 6.5 µM

O=C(CCCl)Nc1ccc(SCC(=O)Nc2ccc(Br)cn2)cc1
IC50 [1]: 1.6 µM | IC50 [2]: 15.6 µM | IC50 [3]: 24.3 µM

O=C(CCl)Nc1ccc(SCC(=O)Nc2ccccn2)cc1
IC50 [1]: 11.9 µM | IC50 [2]: 7.8 µM | IC50 [3]: 17.2 µM

Cc1ccc(NC(=O)CSc2nnc(NC(=O)CCl)s2)nc1
IC50 [1]: 15.4 µM | IC50 [2]: 10.9 µM | IC50 [3]: 18.3 µM

COc1ccccc1C(=O)Nc1nnc(SCC(=O)Nc2c(C)ccnc2Cl)s1
IC50 [1]: > 80 µM | IC50 [2]: > 80 µM | IC50 [3]: > 80 µM

O=C(CCCCl)Nc1ccc(SCC(=O)Nc2ccc(Cl)cn2)cc1
IC50 [1]: > 80 µM | IC50 [2]: > 80 µM | IC50 [3]: > 80 µM

O=C(CCl)Nc1ccc(SCC(=O)Nc2ccc(Br)cn2)cc1
IC50 [4]: 0.43 µM | IC50 [1]: 0.53 µM | IC50 [5]: 13.7 µM | IC50 [2]: 2.1 µM | IC50 [6]: 1.2 µM | IC50 [7]: 0.28 µM | IC50 [8]: 5.8 µM | IC50 [9]: 6.2 µM | IC50 [3]: 0.29 µM | IC50 [10]: 0.67 µM

O=C(CSc1ccc(NC(=O)CCl)cc1)NCc1cccc(Cl)c1
IC50 [1]: 33.4 µM | IC50 [2]: > 80 µM | IC50 [3]: 7.8 µM

C=CC(=O)Nc1ccc(SCC(=O)Nc2cc(Cl)ccn2)cc1
IC50 [1]: 19.7 µM | IC50 [2]: 25.2 µM | IC50 [3]: 14.7 µM

O=C(CSc1nnc(NC(=O)c2c(Cl)cccc2Cl)s1)Nc1ccc(Br)cn1
IC50 [1]: 16.8 µM | IC50 [2]: 25.8 µM | IC50 [3]: 18.6 µM

C=CC(=O)Nc1ccc(SCC(=O)NCc2cccc(Cl)c2)cc1
IC50 [1]: 74.5 µM | IC50 [2]: > 80 µM | IC50 [3]: 21.1 µM

O=C(CSc1nnc(NC(=O)CCCCl)s1)Nc1ccc(Cl)cn1
IC50 [1]: 55.2 µM | IC50 [2]: > 80 µM | IC50 [3]: > 80 µM

O=C(CSc1nnc(NC(=O)CCl)s1)Nc1ccc(Cl)cn1
IC50 [1]: 5.7 µM | IC50 [2]: 3.6 µM | IC50 [3]: 8.6 µM

O=C(CSc1nnc(NC(=O)CCCl)s1)Nc1ccc(Br)cn1
IC50 [1]: 0.56 µM | IC50 [2]: 5.3 µM | IC50 [3]: 0.43 µM

O=C(CSc1ccc(NC(=O)C(Cl)(Cl)Cl)cc1)Nc1ccc(Cl)cn1
IC50 [1]: > 80 µM | IC50 [2]: > 80 µM | IC50 [3]: > 80 µM

CC(C)(C)C(=O)Nc1ccc(SCC(=O)Nc2cc(Cl)ccn2)cc1
IC50 [1]: 35.3 µM | IC50 [2]: > 80 µM | IC50 [3]: > 80 µM

COc1ccccc1C(=O)Nc1nnc(SCC(=O)Nc2ccc(Br)cn2)s1
IC50 [1]: > 80 µM | IC50 [2]: > 80 µM | IC50 [3]: > 80 µM

COc1ccccc1C(=O)Nc1nnc(SCC(=O)Nc2ccc(C)cn2)s1
IC50 [1]: > 80 µM | IC50 [2]: > 80 µM | IC50 [3]: > 80 µM

O=C(CCl)Nc1ccc(SCC(=O)Nc2ccc(Cl)cn2)cc1
Activity [11]: 60% | Activity [12]: 3.67% | Activity [13]: 25.45% | Activity [14]: 11.17% | Activity [15]: 21.8% | IC50 [4]: 0.35 µM | IC50 [1]: 0.42 µM | IC50 [5]: 8.7 µM | Activity [16]: 61.59% | Activity [17]: 41.59% | IC50 [2]: 2.5 µM | Activity [18]: Dose-dependent effect | IC50 [6]: 0.61 µM | IC50 [7]: 0.19 µM | Activity [19]: 29.9% | Activity [20]: Dose-dependent effect | Activity [21]: Dose-dependent effect | Activity [22]: 39.6% | Activity [23]: 31.2% | Activity [24]: 29.1% | Activity [25]: 10.8% | Activity [26]: 30.5% | IC50 [8]: 3.6 µM | Activity [27]: 42.88% | IC50 [9]: 0.59 µM | IC50 [3]: 0.098 µM | Activity [28]: 48.9% | IC50 [10]: 0.45 µM

O=C(CSc1ccc(NC(=O)CCl)cc1)NCc1ccc(Cl)cc1
IC50 [1]: 23.1 µM | IC50 [2]: > 80 µM | IC50 [3]: 8.9 µM

O=C(CCCl)Nc1ccc(SCC(=O)Nc2ccccn2)cc1
IC50 [1]: 65.4 µM | IC50 [2]: 70.4 µM | IC50 [3]: 29.5 µM

C=CC(=O)Nc1ccc(SCC(=O)Nc2ccccn2)cc1
IC50 [1]: 76.8 µM | IC50 [2]: > 80 µM | IC50 [3]: 23.4 µM

CC(C)(C)C(=O)Nc1ccc(SCC(=O)Nc2ccc(Cl)cn2)cc1
IC50 [1]: 67.2 µM | IC50 [2]: > 80 µM | IC50 [3]: > 80 µM

O=C(CSc1nnc(NC(=O)CCl)s1)Nc1ccc(Br)cn1
IC50 [1]: 7.5 µM | IC50 [2]: 3.4 µM | IC50 [3]: 13.9 µM

O=C(CCCl)Nc1ccc(SCC(=O)Nc2cc(Cl)ccn2)cc1
IC50 [1]: 10.9 µM | IC50 [2]: 21.7 µM | IC50 [3]: 12.3 µM

Cc1ccnc(Cl)c1NC(=O)CSc1nnc(NC(=O)CCl)s1
IC50 [1]: 59.6 µM | IC50 [2]: 70.5 µM | IC50 [3]: 34.7 µM

O=C(CSc1ccc(NC(=O)C(Cl)Cl)cc1)Nc1ccc(Br)cn1
IC50 [1]: 47.8 µM | IC50 [2]: > 80 µM | IC50 [3]: 56.8 µM

O=C(CCl)Nc1ccc(SCC(=O)Nc2cc(Cl)ccn2)cc1
IC50 [1]: 5.6 µM | IC50 [2]: 2.8 µM | IC50 [3]: 0.85 µM

COc1ccccc1C(=O)Nc1nnc(SCC(=O)Nc2ccc(Cl)cn2)s1
IC50 [1]: > 80 µM | IC50 [2]: > 80 µM | IC50 [3]: > 80 µM
